CSC inhib: cancer stem cell inhibition. cancer stem cell-like cells viability, luminescence. inhibition, % at 7.5 µM. hit rate 1.1% among 300,000. AID 2717; in the data active = inhibition above about 75%; tested in HMLE shEcad cells
Lmaj promast: inhibitors of Leishmania major promastigote growth; inhibition, % at 10 µM; hit rate 9% among 200,000; Leishmania major promastigotes, resazurin fluorescence viability; in the data active = inhibition above about 50%;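 note: promastigotes grown with compound for 44 hours at 28 °C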
T cruzi inh: T. cruzi replication inhibition | T. cruzi beta-gal in NIH3T3, luminescence, 90 h | inhibition, % (no concentration beside the values) | hit rate 1.4% among 300,000 | AID 1885;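 active = mean inhibition across valid replicates above about 55%, limit read from the data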;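 note: signal also drops with host cell toxicity which is not excluded here; 0% = plate median of DMSO wells and 100% = zero luminescence signal; higher percent means less beta-gal luminescence so fewer parasites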
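System: NIH/3T3 fibroblasts plus reporter T. cruzi. Medium: DMEM plus 2% FBS. Probe or stimulus: 5000 reporter trypomastigotes per well. Compound: single 50 nL compound addition per well in DMSO. Incubation: co-culture of at least 90 h after 3 h attachment. Detection: GalScreen β-gal luminescence, detergent lysis, 60 min. Evaluation: parasite load inhibition, %.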
Mdm2 MdmX PPI: human Mdm2/MdmX binding inhibition | hit rate 3% among 330,000 | SaOS-2 split-luciferase Mdm2/MdmX complementation, luminescence | O15151+Q00987 | inhibition, % at 8 µM;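 active = inhibition of at least 50% at 8 µM in the primary screen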
SKKanGAS inh: blocks kanamycin growth of S. pyogenes SKKanGAS strain; BacTiter-Glo, 6 h; inhibition, % at 7.5 µM; hit rate 1.3% among 300,000; AID 1662;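 active = mean replicate score, as percent of positive control median, at least 50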;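 note: strain carries kanamycin resistance gene driven by streptokinase promoter and grows in 40 µg/ml kanamycin; loss of luminescence reflects streptokinase promoter inhibition or plain growth inhibition; 0% = median of DMSO wells and 100% = positive control at its reference dose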
Beta cell apopt: beta cell apoptosis inhibition; AID 435005; hit rate 0.8% among 300,000; protection from apoptosis, % (concentration not given with the values); INS-1E cytokine-induced death, ATP luminescence, 48 h; percent of positive-control rescue, neutral wells zero;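 active = Every replicate reaches about 75%, or at least half do and their mean reaches it too, limit read from the data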;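 note: 0% = cytokine-treated negative control wells and 100% = positive control rescue; higher means more ATP so stronger rescue from cytokine killing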
Starred values were filed as active, the others as inactive; · = no result shown. In the library only some 9.4% were active in any assay of this set; here they are far more common.

SMILES | CSC inhib | Lmaj promast | T cruzi inh | Mdm2 MdmX PPI | SKKanGAS inh | Beta cell apopt
COc1ccc(/C=C(/NC(=O)c2ccco2)C(=O)N2CCOCC2)cc1 | -5 | · | -3 | 19 | -1 | ·
O=C(Nc1ccc(Cl)cc1)c1ccc(CN2CCc3ccccc3C2)cc1 | -5 | · | 6 | 4 | -3 | 3
CC(C)Sc1nsc2nc(=O)c(/C=C3\C=Nc4ccccc43)c(N)n12 | 35 | 15 | -3 | -3 | 74* | 2
O=C(C1CCCO1)N1CCN(C(=S)Nc2ccc(F)cc2)CC1 (stereo unspecified) | 0 | 56* | -24 | 13 | 4 | -2
O=C(CNCCC1=CCCCC1)Nc1ccccc1N1CCCCC1 | 24 | 97* | 15 | -11 | 1 | -4
COc1ccc(-c2cc3c(=O)n(CC(=O)NCc4cccnc4)nc(C)n3n2)cc1 | -10 | · | -7 | -25 | 2 | 2
CCOC(=O)C1CCN(Cc2cc(Cl)c3ccccc3c2O)CC1 | · | · | 18 | 12 | 5 | 6
COc1cc(CC(NC(C)=O)C(=O)NC2CCN(c3nc(OC)nc(OC)n3)CC2)cc(OC)c1 (stereo unspecified) | -7 | · | 0 | 16 | 7 | -1
O=C(Nc1ccccc1F)C1CCCN(S(=O)(=O)c2ccccc2)C1 (stereo unspecified) | -8 | -7 | -4 | 19 | -5 | 5
Cc1cc(C)nc(NC(=O)/C=C/c2ccc3c(c2)OCO3)c1 | 85* | 23 | 0 | -60 | 7 | 10
COc1ccccc1/C=C/C=N/n1c(-c2ccc(Cl)cc2)n[nH]c1=S | 56 | · | -10 | 36 | 2 | -16
CC1CC(C)CN(C(=O)c2cc3cc(Br)cc(Br)c3o2)C1 (stereo unspecified) | 89* | 90* | 28 | -88 | 43 | 9
OCCC1CN(Cc2cnc(-c3ccccc3)s2)CCN1C1CCCCC1 (stereo unspecified) | 36 | 81* | 10 | -3 | 9 | 0
COc1ccc(C(C(=O)NC(C)(C)C)N(Cc2ccc(C)cc2)C(=O)CCC(=O)Nc2cc(C)on2)cc1 (stereo unspecified) | 5 | 94* | 17 | 6 | -4 | 2
COc1cccc(NC(=O)CN(C)C(=O)c2c(-c3ccccc3)noc2C)c1 | -11 | · | -17 | 20 | -2 | -6
COc1ccc(/C(C)=N/Nc2nc3ccccc3n3cnnc23)cc1OC | -4 | · | 6 | 14 | 22 | 8
CCCCn1nc2cc(C(=O)NCCCCc3ccccc3)ccc2c1OCC | 44 | 73* | 4 | 28 | 1 | -3
CC(=O)N1CCN(c2ccc(NC(=O)c3ccc(C(C)(C)C)cc3)cc2)CC1 | 15 | 97* | 12 | 32 | 4 | 8
COC(=O)CC1C(=O)NCCN1C(=O)CSc1nnnn1-c1ccc(OC)cc1 (stereo unspecified) | 0 | -4 | -6 | 15 | 8 | 4
O=C1NC2(CCCCCC2)C(=O)N1Cc1ccccc1 | 2 | · | -12 | 8 | 1 | -3
CC(C(=O)N1CCc2ccccc21)N1CCN(Cc2ccccc2)CC1 (stereo unspecified) | -8 | · | 56* | 24 | 11 | -6
CC(C)(C)C(=O)Cn1ncc(Cl)c(Cl)c1=O | · | 34 | -4 | · | -6 | ·
CCN1C(=O)c2cccc3c(Cl)ccc(c23)C1=O | -16 | -5 | -8 | 11 | -5 | -4
ClC(/C=N/n1cnnc1)=C/c1ccccc1 | 4 | · | -43 | -3 | -5 | -6
CN1CCN(CC(=O)Nc2nc3c(s2)CCCC3)CC1 | -19 | · | 2 | 22 | 12 | -9
SMILES | CSC inhib | Lmaj promast | T cruzi inh | Mdm2 MdmX PPI | SKKanGAS inh | Beta cell apopt
CC1CCN(C(=O)COC(=O)c2ccc([N+](=O)[O-])o2)CC1 | -17 | · | · | 14 | · | -16
CCCSc1nnc(CSc2nc3ccccc3s2)n1-c1ccccc1 | 86* | 20 | 53 | 7 | -17 | 44
CC1CCN(S(=O)(=O)c2ccc(NC(=O)Cn3nnc(-c4ccccc4)n3)cc2)CC1 | 7 | 10 | 49 | 7 | 2 | 58
Cc1nn(-c2ccc(F)cc2)c(C)c1CN1CCN(CCC(C)C)C(CCO)C1 (stereo unspecified) | 42 | 55* | 11 | -6 | -6 | -1
COc1ccc(OCC(=O)NNC(=S)NC(=O)C2CCCCC2)cc1 | 2 | · | -6 | -8 | 64* | ·
C#CCn1c(=NC(=O)CN2C(=O)CCC2=O)sc2cccc(C)c21 | 1 | -2 | 9 | 12 | -3 | 1
